Measurements published in the RNAGym collection of RNA variant scans (doi:10.1126/science.aae0568).
This sample holds only a part of the variants without activity.

B1: tRNA (parent)
chain: GUUCCGUUGGCGUAAUGGUAACGCGUCUCCCUCCUAAGGAGAAGACUGCGGGUUCGAGUCCCGUACGGAACG

Variants of: B1
Assay: yeast fitness relative to wild type (ratio to wild type); higher = fitter; tRNA-Arg(CCU), competitive growth, 37 C, YPD
Procedure, shortened: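 Variants of the tRNA-Arg(CCU) gene, chemically synthesised with a 3% per-site mutation rate at 69 sites, were placed at the native genomic locus in Saccharomyces cerevisiae. The pooled strains were competed in YPD at 37°C for 24 hours in six parallel replicates. Gene amplicons from the start population and from each end population were read by 100-nucleotide paired-end sequencing. Darwinian fitness relative to wild type came from changes in genotype frequencies; genotypes needed ≥ 100 starting reads, and estimates < 0.5 were set to 0.5.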

| Variant | yeast fitness |
| --- | --- |
| C5U A20C A36G | 0.632 |
| C5U A14U G41C | ≤ 0.5 |
| C5U C11G C29G C46U | ≤ 0.5 |
| C5U A14U C29U C46G | ≤ 0.5 |
| C5U C11G C24U A42C A65C A70U | ≤ 0.5 |
| C5U A20C A36G G52C | 0.567 |
| C5G U19G | 0.916 |
| C5U C24U U32A C55G A69U | ≤ 0.5 |
| C5U C22U C33U G68C A69U | ≤ 0.5 |
| C5U C22G C27G C29G C49U | ≤ 0.5 |
| C5U A15G G58C G68A | 0.51 |
| C5U A20U U26A C49A A57C C62U | ≤ 0.5 |
| C5G U19G C22U U32C A65C C66U | ≤ 0.5 |
| C5G U47A G58A | 0.567 |
| C5U A45U C46G | ≤ 0.5 |
| C5U A21U C31U G52A A69G | ≤ 0.5 |
| C5U C27G G38A | 0.515 |
| C5U C24U G38C G44C | ≤ 0.5 |
| C5G U16A C29U A40U | 0.523 |
| C5U A20G U35C A37G | ≤ 0.5 |
| C5U A14G G67A | 0.642 |
| C5U C22U A37C C55A | 0.538 |
| C5U A21U | 0.766 |
| C5U A21C | 0.897 |

| Variant | yeast fitness |
| --- | --- |
| C5U A45C G63C | ≤ 0.5 |
| C5U A15U G17C U26C | ≤ 0.5 |
| C5G U64A | 0.784 |
| C5G U28C | 0.737 |
| C5G U28A | 0.669 |
| C5U A37C G52C | ≤ 0.5 |
| C5U C11A C34G | ≤ 0.5 |
| C5U A37C C61U | 0.627 |
| C5U A37C C61G | ≤ 0.5 |
| C5U A15G C22U A37U A65C | ≤ 0.5 |
| C5U A20C A70U | 0.732 |
| C5G U26C G51C A57U | ≤ 0.5 |
| C5G U47A | 0.731 |
| C5G U26C A70G | 0.632 |
| C5G U28G C31U G51A U54A U59A | 0.522 |
| C5U A69C | 0.865 |
| C5U C24U G41C | ≤ 0.5 |
| C5U A21G A42U G58A | 1.02 |
| C5G U53C C55A A57G | ≤ 0.5 |
| C5U A20U C61U C62U | ≤ 0.5 |
| C5U A14G U26C C30U A42C C61G | ≤ 0.5 |
| C5U C11U U32G C33A U47A C62U C66G | ≤ 0.5 |
| C5U C11A A21G A40U | 0.68 |
| C5U C22G C29G C60A G67A | ≤ 0.5 |

| Variant | yeast fitness |
| --- | --- |
| C5U A20U C49G A69C | ≤ 0.5 |
| C5U A21G C27U G41A | ≤ 0.5 |
| C5U A37G G56C | 0.533 |
| C5G U59G G63A | 0.526 |
| C5U C22U G41C C49G U59G G63A C66U | ≤ 0.5 |
| C5U A20C G67A | 1.01 |
| C5U A14U U32A U54C C55U | ≤ 0.5 |
| C5U A43G G48A | 0.678 |
| C5U A15C | 0.763 |
| C5U A14C C62A | 0.504 |
| C5U A42G G51C G56A | 0.698 |
| C5G U26C A43G U47C U64A | ≤ 0.5 |
| C5U C24U G56C | 0.53 |
| C5U A65G A69G A70U | ≤ 0.5 |
| C5U A14U G17C A36U | ≤ 0.5 |
| C5U A42G A45U C60G | ≤ 0.5 |
| C5U A45G A69G | 0.909 |
| C5U C24A G67C | 0.547 |
| C5U C22G C27U | 0.612 |
| C5U A43U G50U | 0.657 |
| C5U A15U G17A C46G G63C C66A | ≤ 0.5 |
| C5U C11A A14C C33G | ≤ 0.5 |
| C5U C11G U13C A15U U32A U35G C55A C61G | ≤ 0.5 |
| C5G U35C C49G | ≤ 0.5 |

| Variant | yeast fitness |
| --- | --- |
| C5U A21U C62U A70C | ≤ 0.5 |
| C5U A45U C62G G63A | ≤ 0.5 |
| C5U A36U A70U | 0.628 |
| C5U C22G C24G C31U A70C | ≤ 0.5 |
| C5U C27A A42U C49G C60A | 0.817 |
| C5U A14C A15U G17A U26C A42U A45C | 0.508 |
| C5U C11A A43U C66U | 0.621 |
| C5U A37G U59G G68C | ≤ 0.5 |
| C5U A14C G41C A43C | ≤ 0.5 |
| C5G U59G C66U | ≤ 0.5 |
| C5U A15G C22G G41A A45U U47A C62U A69U | ≤ 0.5 |
| C5U A45G C61G C66U A69U | ≤ 0.5 |
| C5U A20C G39C G58A | ≤ 0.5 |
| C5U C11A A45G | 0.537 |
| C5U A57G G63A | 0.63 |
| C5G U16A | 0.959 |
| C5U C24U A40C A45U | ≤ 0.5 |
| C5U C22U G48C C66U | ≤ 0.5 |
| C5U A21U C30G C66A | 0.552 |
| C5U C11U G67C | 0.659 |
| C5U A14G C29U A37U | ≤ 0.5 |
| C5U A37C G50C | ≤ 0.5 |
| C5U A21G G44C A57U C62U | ≤ 0.5 |
| C5U C11U | 0.889 |

| Variant | yeast fitness |
| --- | --- |
| C5U C11A C24G C27G A36U G38C U53G | ≤ 0.5 |
| C5U A14G A65G | 0.69 |
| C5G U35G A43G C49U G63A A65U | ≤ 0.5 |
| C5G U26C A42G A57G A70G | ≤ 0.5 |
| C5U A40C A65U | 0.643 |
| C5U C11U C29U C30G A70C | ≤ 0.5 |
| C5U A21C C31G C66U | 0.528 |
| C5U A45U C46G C60A | 0.597 |
| C5U C11A A21C C27G | 0.564 |
| C5U A15G C66U | 0.632 |
| C5G U28C C31G C62U | ≤ 0.5 |
| C5U A57U G63A | ≤ 0.5 |
| C5G U16A A69U | ≤ 0.5 |
| C5U A20U C30U G63A | ≤ 0.5 |
| C5U C27G C31G G50C G58C | 0.743 |
| C5U C11U C49U | 0.721 |
| C5U A40C A42G | 0.558 |
| C5U C22U A37C G48U C55A | ≤ 0.5 |
| C5G U26A A69C | 0.634 |
| C5U C11A C31U C34U | ≤ 0.5 |
| C5U C11A A20C C22G C30U C31G C61A | 0.543 |
| C5U C11G C34U A42C C61A A70U | ≤ 0.5 |
| C5U A20C C29A C49G A57G | ≤ 0.5 |
| C5G U35C C66U | 0.546 |

| Variant | yeast fitness |
| --- | --- |
| C5G U26C A43G U47C | ≤ 0.5 |
| C5U A21U U28C C30G A70U | ≤ 0.5 |
| C5G U26A C46U | 0.96 |
| C5G U35C C49U C61G | ≤ 0.5 |
| C5G U16A A43G G63U | 0.524 |
| C5U A15G U19A A21U C34U | ≤ 0.5 |
| C5U A36U C49G | ≤ 0.5 |
| C5U A14G U26C | 0.662 |
| C5G U28A G67C | 0.634 |
| C5G U53G C60A | ≤ 0.5 |
| C5U A15G U16A A20G U28A C30A C33A A36U | ≤ 0.5 |
| C5U C22U C33U A70C | ≤ 0.5 |
| C5U C11U C29A A40C A45C C61G | 0.612 |
| C5U A14U C46U G52C A69U | ≤ 0.5 |
| C5U A40U A42C A65U | ≤ 0.5 |
| C5U A20C C34A U64C | ≤ 0.5 |
| C5U A20U C30U | ≤ 0.5 |
| C5U A14C C61U | 0.562 |
| C5G U35A A40G | ≤ 0.5 |
| C5U A65U G67A | 0.921 |
| C5U A20G C22G C29A A45U | 0.563 |
| C5U A15U A20C C55A | ≤ 0.5 |
| C5G U16C A20G | ≤ 0.5 |
| C5U C11U U28G A40C | 1.13 |

| Variant | yeast fitness |
| --- | --- |
| C5U C22U C31U C49A U59C A69U | ≤ 0.5 |
| C5U A15U G25A C29U C31U C34U | ≤ 0.5 |
| C5U A21U A40U | 0.57 |
| C5G U16A C29U A40U A65C | ≤ 0.5 |
| C5U A14U C31G G63A | 0.575 |
| C5U A15G A42C C49A | ≤ 0.5 |
| C5U C22G A40G | 0.741 |
| C5U C11A U13C C24G C30G C46U | 0.629 |
| C5G U16A C33A A43C G50A A57U C60G | 0.523 |
| C5U C22G C24G C31U C55A | ≤ 0.5 |
| C5U A43U C66U | 0.68 |
| C5G U35A C49A G51C | ≤ 0.5 |
| C5U C24U A36G C46A U47C C55A | ≤ 0.5 |
| C5U A15U C30G C33G A40G A43U | ≤ 0.5 |
| C5U A21G C27U G41A G63U | ≤ 0.5 |
| C5U A42U C55U A69C | ≤ 0.5 |
| C5U A21U U53A A57U C60A G68C | ≤ 0.5 |
| C5U A45G C62U | 0.994 |
| C5U A20U G50A U59C | 0.544 |
| C5U A14C G41C | 0.613 |
| C5U A43C | 0.813 |
| C5U A14C C55A | ≤ 0.5 |
| C5U A20C C29U C34A C46A G50A A57U | ≤ 0.5 |
